Tests used:
[1] = Neurotoxicity in ip dosed albino mouse by rotarod test; assay type: toxicity, organism-based; details: in vivo
Outline: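 Mice dosed intraperitoneally and tested on the rotorod for neurologic toxicity. Dose-effect data taken at the time of peak effect, given in hours.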

[2] = system: Mus musculus; test: Anticonvulsant activity in ip dosed albino mouse by MES seizure test; assay type: functional
Outline: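 Mice dosed intraperitoneally and challenged by maximal electroshock (MES). Dose-effect data taken at the time of peak effect, given in hours.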

[3] = species: Mus musculus; test: Protective index, ratio of TD50 for albino mouse by rotarod test to ED50 for albino mouse by MES seizure test; assay type: functional
Outline: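 Protective index calculated as TD50/ED50. TD50 is from the mouse rotorod test and ED50 from the MES test, both after intraperitoneal dosing at the time of peak effect.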

SMILES | TD50 [1] | ED50 [2] | Ratio TD50/ED50 [3]
CC(=O)N[C@H](COC(C)(C)C)C(=O)NCc1ccccc1 | 100 mg/kg | 30 mg/kg | –
CCC1(c2ccccc2)C(=O)NC(=O)NC1=O [PHENOBARBITAL] | – | 22 mg/kg | –
CCOC[C@@H](NC(C)=O)C(=O)NCc1ccccc1 | 44 mg/kg | 7.9 mg/kg | 5.6
CC(=O)N[C@H](COC(C)C)C(=O)NCc1ccccc1 | 77 mg/kg | 23 mg/kg | 3.3
CCCC(CCC)C(=O)[O-].[Na+] [VALPROATE SODIUM] | – | 270 mg/kg | –
COCCOCCOC[C@@H](NC(C)=O)C(=O)NCc1ccccc1 | > 300 mg/kg | > 300 mg/kg | –
CC(=O)N[C@H](COc1ccccc1)C(=O)NCc1ccccc1 | 30 mg/kg | 100 mg/kg | –

Source: ChEMBL document CHEMBL1144225, “Synthesis and anticonvulsant activities of N-benzyl (2R)-2-acetamido-3-oxysubstituted propionamide derivatives” (Bioorg Med Chem, 2008)
